The values below come from ChEMBL document CHEMBL1153231, “Novel thioamide derivatives as neutral CB1 receptor antagonists” (Bioorg Med Chem Lett, 2010).

For one data set, the target named is Cannabinoid receptor 1 (Homo sapiens, UniProt P21554). Kind of data set: Agonist activity at human CB1 receptor assessed as stimulation of [35S]GTPgammaS binding. It is filed as functional. (In general: GTPγS is a poorly hydrolysed GTP analogue; its binding reports G protein activation.)
Data set [1] in a line: Aqueous solubility of the compound. It is filed as physicochemical.
Data set [2] in a line: Drug level in mouse brain at 20 umol/kg, po after 6 hrs. Type of data set: ADME, organism-based. The gist of the method: (§1)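 Cafeteria-diet-induced obese mice were given repeated peroral doses. Plasma and brain tissue were sampled 0.5 h, 2 h and 6 h after the last dose, and after a 7-day washout. Levels of both the parent thioamide and its carboxamide counterpart were measured in the same samples. Plasma levels are per litre and brain levels per gram of tissue.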

The nature of data set [3]: Drug level in mouse brain at 20 umol/kg, po after 2 hrs. It is filed as ADME, organism-based. An outline of the steps:
as §1

Data set [4] is described as follows: Plasma concentration in mouse at 20 umol/kg, po after 2 hrs. It is filed as ADME, organism-based. The gist of the method: as §1
Data set [5] is described as follows: Plasma concentration in mouse at 20 umol/kg, po after 6 hrs. It is filed as ADME, organism-based. An outline of the steps:
as §1

Data set [6] can be described thus: Plasma concentration in mouse at 20 umol/kg, po after 7 days. It is filed as ADME, organism-based. An outline of the steps:
as §1

The nature of data set [7]: Drug level in mouse brain at 20 umol/kg, po after 0.5 hrs. It is filed as ADME, organism-based. An outline of the steps:
as §1

Data set [8] is described as follows: Plasma concentration in mouse at 20 umol/kg, po after 0.5 hrs. It is filed as ADME, organism-based. An outline of the steps: as §1
Data set [9] can be described thus: Drug level in mouse brain at 20 umol/kg, po after 7 days. Type of data set: ADME, organism-based. The gist of the method: as §1
Data set [10] relates to Mus musculus. Kind of data set: Reduction in body weight of diet induced obese C57BL/6 mouse at 20-60 umol/kg after 1 week relative to control. It is filed as functional. More on the design: scale not given: the % may be the effect or the level left. The gist of the method:
(§2)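 The test agents were given perorally to cafeteria-diet-induced obese mice over 1–3 weeks. Body weight was tracked as a percentage of initial body weight and compared with vehicle-treated animals.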

For data set [11], the system named is Mus musculus. Kind of data set: Reduction in body weight of diet induced obese C57BL/6 mouse at 20 umol/kg after 1 to 3 weeks relative to control. Type of data set: functional. More on the design: scale not given: the % may be the effect or the level left. An outline of the steps:
as §2

Values after ≈ are worked out from the molar mass of the structure shown.

Sequence of Cannabinoid receptor 1 (P21554 whole entry): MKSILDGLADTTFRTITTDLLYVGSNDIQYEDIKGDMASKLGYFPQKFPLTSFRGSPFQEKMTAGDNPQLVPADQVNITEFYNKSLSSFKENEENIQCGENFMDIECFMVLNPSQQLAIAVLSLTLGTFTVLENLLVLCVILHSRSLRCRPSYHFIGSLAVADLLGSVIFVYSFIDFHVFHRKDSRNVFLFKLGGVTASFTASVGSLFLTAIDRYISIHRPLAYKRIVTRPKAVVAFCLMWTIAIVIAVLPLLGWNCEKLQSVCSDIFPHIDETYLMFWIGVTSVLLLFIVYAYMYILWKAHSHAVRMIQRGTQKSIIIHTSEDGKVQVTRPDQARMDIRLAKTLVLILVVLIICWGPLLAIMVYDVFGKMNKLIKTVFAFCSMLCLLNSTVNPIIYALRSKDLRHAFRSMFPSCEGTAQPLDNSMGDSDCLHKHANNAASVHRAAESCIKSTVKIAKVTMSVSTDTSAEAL

As a reminder, the IC50 is the concentration that inhibits the measured activity by half. Usually solubility stands for the concentration that dissolves in the medium under given conditions. Take `O=C(NC1CCCCC1)c1cnc(-c2ccc(Cl)cc2)c(-c2ccc(Cl)cc2)n1`: on Cannabinoid receptor 1, the IC50 was 16.6 nM. The solubility in [1] is under 0.1 µM.

Regarding `FC1(F)CCC(NC(=S)c2cnc(-c3ccc(Cl)cc3)c(-c3ccc(Cl)cc3)n2)CC1`, the IC50 on Cannabinoid receptor 1 is 4.5 nM. The same molecule returned a solubility in data set [1] of 6.6 µM (≈ 3.16 µg/mL).

With `COCc1nc(-c2ccc(Cl)cc2)c(-c2ccc(Cl)cc2)nc1C(=O)NC1CCC(F)(F)CC1`, the concentration at 6 h came to 0.07 µmol/g in [2] and 148 nM in [5]. Also, the concentration at 2 h in data set [3] is 0.08 µmol/g; in [4], 153 nM. This molecule also registered a concentration at 168 h in [6] of 24 nM. Also, the IC50 at Cannabinoid receptor 1 was determined as 2.9 nM. The concentration at 0.5 h stood at 0.05 µmol/g in data set [7] and 136 nM in data set [8]. Besides, the solubility in data set [1] is under 0.1 µM.

Consider `COCc1nc(-c2ccc(Cl)cc2)c(-c2ccc(Cl)cc2)nc1C(=S)NC1CCC(F)(F)CC1`, for which the concentration at 6 h in [2] amounted to 0.14 µmol/g; in data set [5] it was 137 nM. Besides, the concentration at 2 h in [3] is 0.32 µmol/g; in [4], 604 nM. Moreover, the concentration at 168 h in data set [6] came to 32 nM; in [9], 0.05 µmol/g. Also, the IC50 on Cannabinoid receptor 1 was determined as 2.4 nM. The concentration at 0.5 h in data set [7] is 0.18 µmol/g; in data set [8] it was 403 nM. Also, the Activity in the data set with Mus musculus [10] is 85%. Moreover, the solubility in data set [1] is under 0.1 µM.

Consider `O=C(NC1CCC(F)(F)CC1)c1cnc(-c2ccc(Cl)cc2)c(-c2ccc(Cl)cc2)n1`, for which the IC50 at Cannabinoid receptor 1 was 5.3 nM. In data set [1], the solubility was under 0.1 µM.

On to `S=C(NC1CCCCC1)c1cnc(-c2ccc(Cl)cc2)c(-c2ccc(Cl)cc2)n1`, for which the IC50 at Cannabinoid receptor 1 was 5.8 nM. Besides, in [1], the solubility amounted to 6.1 µM (≈ 2.7 µg/mL).

As to `Cc1c(C(=O)NN2CCCCC2)nn(-c2ccc(Cl)cc2Cl)c1-c1ccc(Cl)cc1` [RIMONABANT], the values for the concentration at 6 h in data set [2] and in [5] were 0.68 µmol/g and 900 nM, respectively. The figures for the concentration at 2 h in [3] and in data set [4] were 1.69 µmol/g and 1950 nM, respectively. Further, the concentration at 0.5 h came out at 1.11 µmol/g in data set [7] and 1360 nM in [8]. In addition, the Activity with Mus musculus [11] worked out at 85%. In data set [1], the solubility is under 1.1 µM.
